Experimental data reported in ChEMBL document CHEMBL1153554, “Mechanisms by which the G333D mutation in human immunodeficiency virus type 1 Reverse transcriptase facilitates dual resistance to zidovudine and lamivudine” (Antimicrob Agents Chemother, 2008).

How the values were obtained:
[1] = tested on: Human immunodeficiency virus type 1 reverse transcriptase (Human immunodeficiency virus 1), Q72547 [M41L,L210W,T215Y,M184V]; test: Binding affinity to HIV1 LAI reverse transcriptase M41L/L210W/T215Y/M184V mutant relative to wild type
[2] = Binding affinity to HIV1 LAI reverse transcriptase M41L/L210W/T215Y/M184V/G333D mutant; design: species or system Human immunodeficiency virus 1
[3] = tested on: Human immunodeficiency virus type 1 reverse transcriptase (Human immunodeficiency virus 1), Q72547 [M184V]; test: Resistance (selectivity ratio) of HIV1 LAI reverse transcriptase M184V mutant relative to wild type
[4] = tested on: Human immunodeficiency virus 1; test: Ratio of Kpol to Kd for HIV1 LAI reverse transcriptase M41L/L210W/T215Y/M184V/G333D mutant
Method in brief: (§1)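 Pre-steady-state rapid quench: 400 nM active-site RT and 40 nM ³²P-P20/T57 DNA T/P were preincubated in 50 mM Tris-HCl pH 7.5, 50 mM KCl, then mixed with nucleotide in the same buffer containing 20 mM MgCl₂. Quenched with 0.3 M EDTA from 10 ms to 30 min, run on urea-PAGE. kobs came from single-exponential fits; kpol and Kd came from a hyperbolic fit versus nucleotide concentration.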

[5] = tested on: Human immunodeficiency virus type 1 reverse transcriptase (Human immunodeficiency virus 1), Q72547 [M41L,L210W,T215Y]; test: Ratio of Kpol to Kd for HIV1 LAI reverse transcriptase M41L/L210W/T215Y mutant; method in brief: as §1
[6] = tested on: Human immunodeficiency virus type 1 reverse transcriptase (Human immunodeficiency virus 1), Q72547 [M184V]; test: Ratio of Kpol to Kd for HIV1 LAI reverse transcriptase M184V mutant; method in brief: as §1
[7] = tested on: Human immunodeficiency virus type 1 reverse transcriptase (Human immunodeficiency virus 1), Q72547 [M41L,L210W,T215Y,M184V]; test: Ratio of Kpol to Kd for HIV1 LAI reverse transcriptase M41L/L210W/T215Y/M184V mutant; method in brief: as §1
[8] = target: Human immunodeficiency virus type 1 reverse transcriptase (Human immunodeficiency virus 1) (UniProt Q72547); test: Ratio of Kpol to Kd for wild type HIV1 LAI reverse transcriptase; method in brief: as §1
[9] = tested on: Human immunodeficiency virus type 1 reverse transcriptase (Human immunodeficiency virus 1), Q72547 [M41L,L210W,T215Y]; test: Binding affinity to HIV1 LAI reverse transcriptase M41L/L210W/T215Y mutant relative to wild type
[10] = tested on: Human immunodeficiency virus 1; test: Binding affinity to HIV1 LAI reverse transcriptase M41L/L210W/T215Y/M184V/G333D mutant relative to wild type
[11] = target: Human immunodeficiency virus type 1 reverse transcriptase (Human immunodeficiency virus 1, UniProt Q72547); test: Binding affinity to wild type HIV1 LAI reverse transcriptase
Method in brief: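 Bacterially expressed, purified RT, corrected for active-site concentration, preincubated at 400 nM with 40 nM 5′-³²P-labelled 20-nt DNA primer annealed to a 57-nt DNA template in 50 mM Tris-HCl pH 7.5, 50 mM KCl. It was then rapid-quench mixed 1:1 with nucleotide in the same buffer plus 20 mM MgCl₂. EDTA quench at 10 ms–30 min; urea-PAGE. k_obs fitted single-exponential; K_d from hyperbolic k_obs-versus-concentration fit.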

[12] = target: Human immunodeficiency virus type 1 reverse transcriptase (Human immunodeficiency virus 1, UniProt Q72547, M184V); test: Binding affinity to HIV1 LAI reverse transcriptase M184V mutant
[13] = target: Human immunodeficiency virus type 1 reverse transcriptase (Human immunodeficiency virus 1, UniProt Q72547, L210W/M41L/T215Y); test: Binding affinity to HIV1 LAI reverse transcriptase M41L/L210W/T215Y mutant
[14] = target: Human immunodeficiency virus type 1 reverse transcriptase (Human immunodeficiency virus 1, UniProt Q72547, L210W/M184V/M41L/T215Y); test: Binding affinity to HIV1 LAI reverse transcriptase M41L/L210W/T215Y/M184V mutant

Row | SMILES | fold change (FC) [1] | Kd [2] | fold resistance [3] | Ratio [4] | Ratio [5] | Ratio [6] | Ratio [7] | Ratio [8] | fold change (FC) [9] | fold change (FC) [10] | Kd [11] | Kd [12] | Kd [13] | Kd [14]
1 | Cc1cn([C@H]2C[C@H](N=[N+]=[N-])[C@@H](COP(=O)(O)OP(=O)(O)OP(=O)(O)O)O2)c(=O)[nH]c1=O [ZIDOVUDINE TRIPHOSPHATE] | 1.76 | 3.81 µM | 1.13 | 1.1 | 4.26 | 2.41 | 1.3 | 4.41 | 1.14 | 1.81 |  |  |  | 
2 | Nc1ccn([C@@H]2CS[C@H](COP(=O)(O)OP(=O)(O)OP(=O)(O)O)O2)c(=O)n1 [LAMIVUDINE TRIPHOSPHATE] | 61.8 | 17.8 µM | 48.8 | 0.00028 | 0.04 | 0.00061 | 0.0004 | 0.06 | 1.5 | 116 | 0.37 µM | 8.2 µM | 0.43 µM | 9.8 µM
3 | Cc1cn([C@H]2C[C@H](N=[N+]=[N-])[C@@H](CO[P@](=O)(O)O[P@](=O)(O)OP(=O)(O)O)O2)c(=O)[nH]c1=O [ZIDOVUDINE TRIPHOSPHATE] |  |  |  |  |  |  |  |  |  |  | 1.99 µM | 2.9 µM | 1.15 µM | 3.5 µM
